Measurements gathered from unrelated publications.
Lines come from different studies, so protocols differ.

Compound	target or system	test	system	setting	quantity	value
Cc1[nH]c(C(=O)Nc2ccc(C(=O)NCC(=O)O)cc2N2CC[C@@H](NC(=O)OC(C)(C)C)C2)c(Cl)c1Cl	Klebsiella pneumoniae	microbial growth, broth dilution	ATCC700603		MIC	> 32 µg/mL
C=CC(=O)NC1CCN(c2ncc3ncnc(Nc4ccc(Oc5ccc6c(c5)ncn6C)c(C)c4)c3n2)CC1	LS180	cell growth or viability			EC50	5480 nM
CN[C@H](CC(C)C)C(=O)N[C@H]1C(=O)N[C@@H](CC(N)=O)C(=O)N[C@H]2C(=O)N[C@H]3C(=O)N[C@H](C(=O)N[C@H](C(=O)O)c4cc(O)cc(O)c4-c4cc3ccc4O)[C@H](O)c3ccc(c(Cl)c3)Oc3cc2cc(c3O[C@@H]2O[C@H](CO)[C@@H](O)[C@H](O)[C@H]2O[C@H]2C[C@](C)(N)[C@H](O)[C@H](C)O2)Oc2ccc(cc2Cl)[C@H]1O	Streptococcus pneumoniae	microbial growth	ATCC49619		MIC	0.25 µM
CO[C@@H]1[C@@H](OC(N)=O)[C@@H](O)[C@H](Oc2ccc3c(O)c(NC(=O)c4ccc(O)c(CC=C(C)C)c4)c(=O)oc3c2C)OC1(C)C	Klebsiella pneumoniae	microbial growth, broth dilution	ATCC10031		MIC	0.5 µg/mL
COc1cccc2c1C(=O)c1c(O)c3c(c(O)c1C2=O)C[C@@](O)(C(=O)CO)C[C@@H]3O[C@H]1C[C@H](N)[C@H](O)[C@H](C)O1	Caco-2	cell growth or viability, MTT		12.5 µg/mL, 48 h, serum-free	viability	40.5%
COc1ccc(COC[C@@](O)(CNCc2ccccc2)[C@@H]2CC[C@@H](C)C[C@H]2OCc2ccc(OC)cc2)cc1	A2780	cell growth or viability, MTT		30 µM, 72 h	inhibition	100%
C=C(F)C(=O)N1CCN(c2nc(OC[C@@H]3CCCN3C)nc3c2CCN(c2cccc4cccc(Cl)c24)C3)C[C@@H]1CC#N	NCI-H2122	cell growth or viability, ATP luminescence			IC50	192 nM
C[C@@H]1CC[C@@H]([C@](C)(O)CNCc2cccc(F)c2)[C@H](OCc2ccccc2)C1	A2780	cell growth or viability, MTT		10 µM, 72 h	inhibition	30.6%
NC(=O)c1ccc(Oc2ccc(C(=O)C(Cl)Cl)cc2[N+](=O)[O-])cc1	NCI-H1650	cell growth or viability, MTT		2.5 µM	inhibition	59.3%
COc1ccc(CNC[C@](O)(COCc2ccc(F)cc2)[C@@H]2CC[C@@H](C)C[C@H]2OCc2ccc(F)cc2)cc1	A2780	cell growth or viability, MTT		10 µM, 72 h	inhibition	93.8%
Cl.N[C@@H]1CCN(c2cc(C(=O)NCC(=O)O)ccc2NC(=O)c2cc(Br)c(Br)[nH]2)C1	Klebsiella pneumoniae	microbial growth, broth dilution	ATCC700603		MIC	> 32 µg/mL
COc1ccc(CNC[C@](O)(COCc2ccc(OC)cc2)[C@@H]2CC[C@@H](C)C[C@H]2OCc2ccc(OC)cc2)cc1	A2780	cell growth or viability, MTT		10 µM, 72 h	inhibition	98.7%
CC(=O)Nc1ccc(Oc2ccc(C(=O)C(Cl)Cl)cc2[N+](=O)[O-])cc1Cl	NCI-H1650	cell growth or viability, MTT		2.5 µM	inhibition	77.8%
C[C@@H]1CC[C@@H]([C@](C)(O)CNCc2cccc3ccccc23)[C@H](OCc2ccccc2)C1	A2780	cell growth or viability, MTT		30 µM, 72 h	inhibition	94.2%
Cc1[nH]c(C(=O)Nc2ccc(C(=O)NCC(=O)O)cc2N2CCN(C(=O)OC(C)(C)C)CC2)c(Cl)c1Cl	Klebsiella pneumoniae	microbial growth, broth dilution	ATCC700603		MIC	> 32 µg/mL
